Measurements reported in ChEMBL document CHEMBL4138189, “Role of the Benzodioxole Group in the Interactions between the Natural Alkaloids Chelerythrine and Coptisine and the Human Telomeric G-Quadruplex DNA. A Multiapproach Investigation” (J Nat Prod, 2017).
Calls of active or inactive are those of the source. The calls are words filed in the database; no cut-off is given here.

Tests used:
Quadruplex DNA [1] = experiment: Stabilization of 5'Dabcyl/3'FAM labeled human telomeric sequence G-quadruplex DNA assessed as change in melting temperature at 5 uM in presence of KCl by fluorescence assay; type: nucleic-acid assay
Outline: (§1)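 Labelled telomeric DNA, 0.25 μM strand, in 10 mM LiOH, pH 7.5 (H3PO4), 50 mM KCl, with increasing ligand. Samples were heated and cooled over 25–95 °C at 0.1 °C/s, held 5 min at 30 °C, then heated to 95 °C at 1 °C/min. Fluorescence excited at 488 nm, read at 520 nm. Tm from first derivative of melting profile; at least triplicate, errors ±0.3 °C.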

Quadruplex DNA [2] = experiment: Displacement of thiazole orange from telomeric 22 H1 G-quadruplex DNA (unknown origin) in presence of KCl by fluorescent intercalator displacement assay; type: nucleic-acid assay
Outline: (§2)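 Target DNA (0.62 μM) was mixed with thiazole orange (1.24 μM) in 10 mM Tris, 50 mM KCl, pH 7.5, at 25 °C and titrated with compound. Fluorescence was excited at 501 nm and read at 520–680 nm. Displacement = 100 − (F/F0 × 100); EC50 was taken from displacement versus concentration. Each titration was run at least in triplicate.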

Quadruplex DNA [3] = experiment: Displacement of thiazole orange from wild-type telomeric 22 H2 G-quadruplex DNA (unknown origin) in presence of KCl by fluorescent intercalator displacement assay; type: nucleic-acid assay; outline: as §2
Quadruplex DNA [4] = experiment: Binding affinity to wild-type telomeric 22 H2 G-quadruplex DNA (unknown origin) assessed as decrease in positive cotton effect at 260 nm at 40 to 80 uM in presence of KCl by electronic circular dichorism spectra analysis; type: nucleic-acid assay
Outline: (§3)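 DNA annealed at 4 μM (strand concentration) in 10 mM Tris, 50 mM KCl, pH 7.5, with or without 40% MPD. ECD spectra were read at 230–350 nm in a 10 mm cell under Peltier temperature control, without ligand and with increasing ligand (0–80 μM). Cotton effects were converted to mean residue ellipticity.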

Calf thymus DNA [5] = experiment: Stabilization of calf thymus DNA assessed as change in melting temperature at 5 uM by fluorescence assay; type: nucleic-acid assay; details: Bos taurus
Quadruplex DNA [6] = experiment: Stabilization of 5'Dabcyl/3'FAM labeled human telomeric sequence G-quadruplex DNA assessed as change in melting temperature up to 30 uM in presence of KCl by fluorescence assay; type: nucleic-acid assay; outline: as §1
[7] = Selectivity ratio of EC50 for displacement of thiazole orange from wild-type telomeric 22 H2 G-quadruplex DNA (unknown origin) to EC50 for displacement of thiazole orange from telomeric 22 H1 G-quadruplex DNA (unknown origin); outline: as §2
Calf thymus DNA [8] = experiment: Binding affinity to calf thymus DNA in presence of KCl by UV-spectra analysis; type: nucleic-acid assay; details: Bos taurus
Quadruplex DNA [9] = experiment: Binding affinity to wild-type telomeric 22 H2 G-quadruplex DNA (unknown origin) assessed as increase in positive cotton effect at 295 nm at 40 to 80 uM in presence of KCl by electronic circular dichorism spectra analysis; type: nucleic-acid assay; outline: as §3
Calf thymus DNA [10] = experiment: Binding affinity to calf thymus DNA up to 80 uM in presence of KCl by electronic circular dichorism spectra analysis; type: nucleic-acid assay; details: Bos taurus; outline: as §3
Quadruplex DNA [11] = experiment: Binding affinity to telomeric 22 H1 G-quadruplex DNA (unknown origin) assessed as increase in positive cotton effect at 295 nm at 40 to 80 uM by electronic circular dichorism spectra analysis; type: nucleic-acid assay; outline: as §3
Quadruplex DNA [12] = experiment: Binding affinity to telomeric 22 H1 G-quadruplex DNA (unknown origin) assessed as decrease in positive cotton effect at 260 nm at 40 to 80 uM by electronic circular dichorism spectra analysis; type: nucleic-acid assay; outline: as §3
Quadruplex DNA [13] = experiment: Binding affinity to telomeric 12 G-quadruplex DNA (unknown origin) assessed as increase in cotton effect amplitude up to 10 fold excess DNA concentration in presence of MPD by electronic circular dichorism spectra analysis; type: nucleic-acid assay

COc1ccc2c(c[n+](C)c3c4cc5c(cc4ccc23)OCO5)c1OC [CHELERYTHRINE]
Activity (Quadruplex DNA [1]): Active | EC50 (Quadruplex DNA [2]): 2.59 µM | EC50 (Quadruplex DNA [3]): 3.75 µM | Activity (Quadruplex DNA [4]): Active | Activity (Calf thymus DNA [5]): inactive | Activity (Quadruplex DNA [6]): Active | Ratio EC50 [7]: 0.7 | Activity (Calf thymus DNA [8]): Active | Activity (Quadruplex DNA [9]): Active | Activity (Calf thymus DNA [10]): Active | Activity (Quadruplex DNA [11]): Active | Activity (Quadruplex DNA [12]): Active

c1c2c(cc3c1OCO3)-c1cc3ccc4c(c3c[n+]1CC2)OCO4 [COPTISINE]
Activity (Quadruplex DNA [1]): Active | EC50 (Quadruplex DNA [2]): 12 µM | EC50 (Quadruplex DNA [3]): 5.93 µM | Activity (Quadruplex DNA [4]): Active | Activity (Calf thymus DNA [5]): inactive | Activity (Quadruplex DNA [6]): Active | Ratio EC50 [7]: 2 | Activity (Calf thymus DNA [8]): Active | Activity (Quadruplex DNA [13]): Active | Activity (Quadruplex DNA [9]): Active | Activity (Calf thymus DNA [10]): Active | Activity (Quadruplex DNA [11]): Active | Activity (Quadruplex DNA [12]): Active
